Data set [1] has as its target Kallikrein-7 (Homo sapiens) (UniProt P49862). In words: Inhibition of N-terminal SUMO and His6-tagged human KLK7 expressed in Escherichia coli Rosetta (DE3) pLysS assessed as reduction in covalent KLK7-vaspin complex formation using compound pre-treated KLK7 incubated for 60 mins by Coomassie-staining based SDS-PAGE method. In short, it runs like this: (§1)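 KLK7 was pre-treated with 1 mM compound (10 % DMSO, 37 °C, 30 min) and concentrated on a 5 kDa spin column. It was then mixed with vaspin at a 3:1 molar ratio (3.15 μM KLK7, 1.05 μM vaspin) in 50 mM Tris, 150 mM NaCl, pH 8.0 (elsewhere stated as pH 7.5) at room temperature for up to 60 min. Time-point samples were boiled 5 min in reducing SDS buffer, run on 12 % gels and Coomassie-stained.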

The target is the same in data set [2]. Kind of data set: Inhibition of N-terminal SUMO and His6-tagged human KLK7 assessed as reduction in vaspin-N-terminal cleavage using compound pre-treated KLK7 incubated for 60 mins by Coomassie-staining based SDS-PAGE method. In short, it runs like this: as §1
For data set [3] the target is unchanged. In words: Inhibition of N-terminal SUMO and His6-tagged human KLK7 assessed as protease activity by measuring fluorogenic peptide substrate NFF-3 cleavage (reference value: >400 pmol/(min.ug).
Data set [4] has the same target. In words: Covalent binding affinity to of N-terminal SUMO and His6-tagged human KLK7 expressed in Escherichia coli Rosetta (DE3) pLysS assessed as compound binding to His57 of catalytic triad by mass spectrometry.
Data set [5] can be described thus: Stability in 100% DMSO at -20 degC for several months by ESI-MS and 1H NMR spectroscopy. It is filed as physicochemical.

Molecules are shown by their SMILES. Activity calls are given as the source filed them. The rule behind the calls is not given here.

These results are taken from ChEMBL document CHEMBL4602722, “Structural Studies on the Inhibitory Binding Mode of Aromatic Coumarinic Esters to Human Kallikrein-Related Peptidase 7” (J Med Chem, 2020).

Chain of Kallikrein-7 (Homo sapiens) (P49862 30-253 limits assumed): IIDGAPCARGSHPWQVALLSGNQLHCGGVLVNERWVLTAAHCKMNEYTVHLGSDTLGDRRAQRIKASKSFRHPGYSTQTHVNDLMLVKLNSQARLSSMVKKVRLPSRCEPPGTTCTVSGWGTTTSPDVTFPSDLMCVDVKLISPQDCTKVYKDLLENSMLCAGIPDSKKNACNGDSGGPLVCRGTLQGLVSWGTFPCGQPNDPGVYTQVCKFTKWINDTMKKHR

In the case of `O=C(Oc1cccc(I)c1)c1cc2cc(CCl)ccc2oc1=O`, the inhibition result in data set [1] was “Active”. For the same compound, the inhibition result in data set [2] was “inactive”. Moreover, the Activity in data set [3] is less than 0.1 pmol/min/µg.
For `O=C(Oc1cccc(Cl)c1)c1cc2cc(CCl)ccc2oc1=O`, in that order: “Active”, “inactive” and less than 0.1 pmol/min/µg.
`O=C(Oc1cccc(Br)c1)c1cc2cc(CCl)ccc2oc1=O`: the inhibition entry in data set [1] is “Active”. For the same compound, in data set [2], the inhibition result was “inactive”. Further, the Activity in data set [3] is less than 0.1 pmol/min/µg. Besides, the outcome in data set [4] was Active. Besides, in data set [5], the Stability result is on record as “Stable”.
